# MBD2 DNA inh: inhibitors of human MBD2 binding to methylated oligonucleotide; Q9UBB5; TR-FRET; inhibition, % at 4.4 µM; 370,000 tested, 0.31% active; AID 686964; in the data active means inhibition above about 13%
# LEDGF integ inh: blocks HIV-1 LEDGF/p75-dependent DNA integration. TR-FRET IN-LEDGF/p75 DNA integration, Eu/Cy5. 370,000 tested, 0.64% active. inhibition, % at 3.7 µM. AID 743269;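 active means inhibition above the screen-wide mean plus 3 SD, cut at about 13% in these data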;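 further: signal is the Cy5 over europium emission ratio at 671 and 618 nm; 0% = plate median of compound wells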
# ARFGAP1 inh: inhibits rat ARF GTPase activating protein 1 | inhibition, % at 16.5 µM | AID 651572 | Q62848 | 360,000 tested, 0.26% active | Arfgap1-stimulated ARF1 GTP hydrolysis, GDP FP detection;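 active means inhibition above a per-plate limit, mean inhibition of low control wells plus 3 SD, cut at about 25% in these data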;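 further: 0% = DMSO wells with enzyme and 100% = wells lacking Arfgap1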
# Target sequence (Q62848 1-136 limits assumed): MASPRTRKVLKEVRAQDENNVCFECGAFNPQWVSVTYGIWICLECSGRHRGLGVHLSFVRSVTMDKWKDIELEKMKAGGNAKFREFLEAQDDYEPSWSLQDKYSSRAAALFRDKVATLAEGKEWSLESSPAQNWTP
#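 System: truncated rat Arfgap1 GAP domain / Benchmarks: high control wells lacking Arfgap1, low control full reaction with DMSO / Times: compound-enzyme preincubation 20 min, reaction 120 min, detection 60 min, 25 °C / Repeats: one replicate per compound / Also added: human ARF1(Δ1-17)-GTP substrate / Measured by: Tracer-displacement fluorescence polarization with EDTA stop, 620/688 nm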
# TCR CD3 inh: blocks the human TCR-CD3 interaction. TAMRA-labeled TCR probe fluorescence, biochemical. inhibition, % at 9.4 µM. 360,000 tested, 0.37% active. AID 651800; in the data active means inhibition above about 19%;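 further: recombinant mutant TCR 2C K166C tagged with TAMRA read by polarization; 0% = receptor in buffer alone and 100% = receptor with positive control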
# UHRF1 MBD2 ctr: UHRF1 methyl-DNA binding inhibition; inhibition, % at 4.4 µM; UHRF1 binding to methylated oligo, TR-FRET; 370,000 tested, 0.75% active; in the data active means inhibition above about 21%;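 further: UHRF1 SRA domain binding a hemimethylated CpG hairpin DNA probe; 0% = median of test compound wells and 100% = reference inhibitor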
# ASAP1 inh: ASAP1 ArfGAP inhibition; ASAP1-stimulated ARF1 GTP hydrolysis, GDP FP detection; 360,000 tested, 0.19% active; inhibition, % at 16.5 µM; Q9ULH1; in the data active means inhibition above about 25%;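 further: 0% = vehicle with enzyme and substrate and 100% = no enzyme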
# Target sequence (Q9ULH1 325-724 limits assumed): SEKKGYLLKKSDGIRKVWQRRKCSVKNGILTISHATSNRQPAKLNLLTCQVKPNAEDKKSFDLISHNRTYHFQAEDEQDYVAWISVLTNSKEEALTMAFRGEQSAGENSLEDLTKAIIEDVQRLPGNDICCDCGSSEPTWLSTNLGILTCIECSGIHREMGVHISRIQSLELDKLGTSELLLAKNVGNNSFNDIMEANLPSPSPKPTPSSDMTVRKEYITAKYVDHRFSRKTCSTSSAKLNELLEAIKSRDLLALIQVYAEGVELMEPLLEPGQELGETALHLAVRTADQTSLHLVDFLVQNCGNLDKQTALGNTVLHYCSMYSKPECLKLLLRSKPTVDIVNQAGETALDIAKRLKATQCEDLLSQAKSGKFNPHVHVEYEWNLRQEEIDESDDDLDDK
# The depositor's hits bear a star; nt = no result shown. Only some compounds are listed: those with a hit (about 2% of all), similar ones and a draw of the others.
SMILES,MBD2 DNA inh,LEDGF integ inh,ARFGAP1 inh,TCR CD3 inh,UHRF1 MBD2 ctr,ASAP1 inh
CC(=O)c1ccc(NC(=S)NC(C)c2ccc(Cl)cc2Cl)cc1 (configuration not stated),-6,2,17,3,-3,9
CCCCCCCNC(=O)C1(CC2CC(c3ccc(Cl)cc3)=NO2)CCN(C(=O)OC(C)(C)C)CC1 (configuration not stated),-5,1,7,7,-5,2
O=C(/C=C/c1cccnc1)c1ccc(NC(=O)c2cccc(Br)c2)cc1,-3,-1,8,18,-4,26*
CS(=O)(=O)c1sc2nc(-c3cccs3)cc(-c3ccccc3)c2c1N,-1,20*,-3,10,-3,1
CCCCCCN1CCN(C2CN(Cc3cn(Cc4ccccc4)nn3)S(=O)(=O)C2)CC1 (configuration not stated),-2,2,-4,4,5,6
CCOc1ccc(NC(=S)N2CCC(C(=O)c3ccc(F)cc3)CC2)cc1,4,2,-4,1,0,-13
CCOc1ccc(Cl)cc1-c1cc(C(=O)NC2CCCCC2)[nH]n1,-1,-2,-3,-2,79*,-1
COc1ccc(/C=C/C(=O)NC(=S)NNC(=O)c2cccnc2)cc1,-6,-5,2,17,-12,-2
C/C(C=NNC(=O)CSc1nc2ccccc2n1Cc1ccccc1Cl)=C\c1ccccc1,-9,6,nt,nt,1,nt
O=C(NCCO)c1ccc(-c2ccc3nncn3c2)cc1,-6,4,0,4,-2,-2
O=C(CCC(=O)N1CCCCCC1)NCc1ccc(F)cc1,-1,2,5,4,0,0
COCOc1cccc(CN2CCC2(C)C(=O)Nc2cc(OC)ccc2OC)c1 (configuration not stated),1,-2,6,-2,-1,-7
CC(C)N(Cc1ccccc1)C(=O)/C=C/c1ccccc1[N+](=O)[O-],3,3,1,-11,28*,-9
COc1ccc(O)c(CN2CCC(n3nccc3NC(=O)c3ccccc3Cl)CC2)c1,1,1,8,-3,0,4
Cc1c(C(=O)OCC(=O)N2CC(C)CC(C)C2)oc2ccccc12 (configuration not stated),-1,4,5,-10,2,-3
COC(=O)c1ccc(Cn2cnc3cnccc32)cc1,0,-4,-8,-8,25*,-1
COc1ccc(OCc2nn3c(-c4ccco4)nnc3s2)cc1,-6,1,-3,-3,-1,3
COc1ccccc1CNc1ccc([N+](=O)[O-])cc1C,0,2,17,-3,48*,4
COc1ccccc1-c1nnc(SCC(=O)NCc2c(C)c(Cl)cc(C(C)C)c2O)o1,0,-1,1,1,43*,16
Cc1cccc(OCCCN2CCOCC2)c1C,1,2,-8,4,0,3
CCCOc1cccc(C(=O)NCCNC(=O)c2ccccn2)c1,2,2,-12,5,0,-3
CC1(C(=O)NCc2ccccc2)Cc2c(-c3ccccc3)ccnc2O1 (configuration not stated),1,2,1,5,66*,0
c1ccc(NCCC2OCC3(CO2)COC(CCNc2ccccc2)OC3)cc1 (configuration not stated),-1,-5,6,-7,1,-6
CCCCNC(=O)C1(C)CCN1C(=O)c1ccc2sccc2c1 (configuration not stated),2,-1,0,-4,2,9
Cc1c(NC(=O)c2ccc(Cl)nc2)cccc1-c1nc2cccnc2s1,10,3,15,4,22*,-8
SMILES,MBD2 DNA inh,LEDGF integ inh,ARFGAP1 inh,TCR CD3 inh,UHRF1 MBD2 ctr,ASAP1 inh
C/C(=N\Nc1nc(C)cc(C)n1)c1ccc(N2CCOCC2)cc1,0,0,2,2,-1,8
O=C(CN1C(=O)/C(=C\c2ccco2)SC1=S)Nc1ccc(O)cc1C(=O)O,27*,63*,-8,-4,87*,9
CC(=O)Nc1ccc(S(=O)(=O)/N=C2\C(=O)c3ccccc3C([O-])=C2n2cc[n+](-c3ccccn3)c2)cc1,-4,5,10,7,44*,19
O=c1/c(=C/c2ccco2)sc2n1CN(c1cccc(Br)c1)CN=2,3,11,-3,3,-6,4
Cc1onc(-c2ccccc2Cl)c1C(=O)N1CCCC1,-6,4,1,-1,-1,10
C=CCN1C(=O)c2ccc(C(=O)N(C)CC(=O)Nc3ccccc3Br)cc2C1=O,-3,0,8,-10,3,-7
CCOc1ccc(Oc2c(Cl)c(Br)nn(Cc3cccc4ccccc34)c2=O)cc1,7,2,nt,nt,-1,nt
CC1CCCCC1NC(=O)/C(C#N)=C/c1ccccc1F (configuration not stated),10,-4,10,-3,25*,15
O=C(c1c[nH]c2ccc(F)cc2c1=O)N1CCCCCC1,4,2,6,-4,-3,0
Cn1c(=O)n(Cc2ccc(Br)cc2)c2ccccc21,4,4,7,10,23*,-8
COc1ccc(CNC(=O)CN(Cc2ccco2)C(=O)CNS(=O)(=O)c2ccc(F)cc2)cc1,-1,-6,6,1,3,-2
CCCCCn1nnnc1C1c2ccccc2OCC(=O)N1Cc1ccco1 (configuration not stated),2,4,nt,nt,3,nt
COC(=O)CCCCC1SCC2NC(=O)NC21O (configuration not stated),0,41*,8,3,-1,-1
CC(=O)Nc1cccc(-c2csc(C(O)c3ccc(F)c(F)c3)n2)c1 (configuration not stated),1,2,-2,11,0,6
COc1ccc(CCCNC(=O)C2CCC(=O)N(Cc3ccc(Cl)cc3)C2)cc1 (configuration not stated),4,-3,9,-4,26*,-11
Cc1ccccc1NC(=O)C(=Cc1ccc(C(=O)O)cc1)C(=O)Nc1ccccc1C,3,1,-3,-1,26*,1

# From PubChem
